The source made the active and inactive calls. No cut-off for these calls is given here.
Columns and labels:
[1] = Lipophilicity, log D of the compound in octanol-phosphate buffered saline at 100 uM after 12 hrs by shake flask method; assay type: physicochemical
[2] = Inhibition of full length recombinant Plasmodium falciparum CDPK1 using MTIP as substrate assessed as amount of ATP remaining after 1 hr by luminescence assay
[3] = molecular target: Mitogen-activated protein kinase kinase kinase 9 (Homo sapiens) (UniProt P80192); test: Inhibition of human MLK1 at 1 uM
Homo sapiens [4] = species on record: Homo sapiens; test: Inhibition of human VEGFR at 1 uM
[5] = molecular target: Serine/threonine-protein kinase pim-1 (Homo sapiens) (UniProt P11309); test: Inhibition of human PIM1 at 1 uM
[6] = molecular target: Ribosomal protein S6 kinase alpha-5 (Homo sapiens) (UniProt O75582); test: Inhibition of human MSK1 at 1 uM
[7] = molecular target: Aurora kinase B (Homo sapiens) (UniProt Q96GD4); test: Inhibition of human Aurora kinase B at 1 uM
[8] = molecular target: Ephrin type-A receptor 2 (Homo sapiens) (UniProt P29317); test: Inhibition of human EPHA2 at 1 uM
[9] = molecular target: Serine/threonine-protein kinase D1 (Homo sapiens) (UniProt Q15139); test: Inhibition of human PKD1 at 1 uM
[10] = molecular target: NUAK family SNF1-like kinase 1 (Homo sapiens) (UniProt O60285); test: Inhibition of human NUAK1 at 1 uM
[11] = molecular target: Serine/threonine-protein kinase Chk1 (Homo sapiens) (UniProt O14757); test: Inhibition of human CHK1 at 1 uM
[12] = molecular target: Serine/threonine-protein kinase N2 (Homo sapiens) (UniProt Q16513); test: Inhibition of human PRK2 at 1 uM
[13] = molecular target: MAP kinase-interacting serine/threonine-protein kinase 1 (Homo sapiens) (UniProt Q9BUB5); test: Inhibition of human MNK1 at 1 uM
[14] = molecular target: Mitogen-activated protein kinase kinase kinase 11 (Homo sapiens) (UniProt Q16584); test: Inhibition of human MLK3 at 1 uM
[15] = molecular target: Myosin light chain kinase, smooth muscle (Homo sapiens) (UniProt Q15746); test: Inhibition of human SmMLCK at 1 uM
[16] = molecular target: Fibroblast growth factor receptor 1 (Homo sapiens) (UniProt P11362); test: Inhibition of human FGFR1 at 1 uM
[17] = molecular target: Proto-oncogene tyrosine-protein kinase Src (Homo sapiens) (UniProt P12931); test: Inhibition of human SRC at 1 uM
[18] = molecular target: Tyrosine-protein kinase Lck (Homo sapiens) (UniProt P06239); test: Inhibition of human LCK at 1 uM
[19] = molecular target: Misshapen-like kinase 1 (Homo sapiens) (UniProt Q8N4C8); test: Inhibition of human MINK1 at 1 uM
[20] = molecular target: Mitogen-activated protein kinase kinase kinase kinase 2 (Homo sapiens) (UniProt Q12851); test: Inhibition of human GCK at 1 uM
[21] = molecular target: Serine/threonine-protein kinase Chk2 (Homo sapiens) (UniProt O96017); test: Inhibition of human CHK2 at 1 uM
[22] = molecular target: Receptor tyrosine-protein kinase erbB-4 (Homo sapiens) (UniProt Q15303); test: Inhibition of human HER4 at 1 uM
[23] = molecular target: Interleukin-1 receptor-associated kinase 4 (Homo sapiens) (UniProt Q9NWZ3); test: Inhibition of human IRAK4 at 1 uM
[24] = molecular target: Tyrosine-protein kinase Yes (Homo sapiens) (UniProt P07947); test: Inhibition of human YES1 at 1 uM
Plasmodium falciparum = test: Antiparasitic activity against Plasmodium falciparum assessed as parasite growth inhibition after 48 hrs by hydroethidine staining-based flow cytometric analysis; assay type: functional, organism-based
Summary of the method: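 Compounds diluted into 2% DMSO were added to cultured parasites 24 h post-invasion and incubated under static conditions. Cells were harvested 48 h later and stained for parasite DNA with hydroethidine for flow cytometry. Growth inhibition (%) = (1 − parasitaemia of treated culture / parasitaemia of control culture) × 100, and EC50 was derived from it.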

[25] = molecular target: Phosphorylase kinase (Homo sapiens) (UniProt P15735+P46020+P46019+Q93100+Q16816); test: Inhibition of human PHK at 1 uM; assay type: protein-complex assay
[26] = molecular target: Serine/threonine-protein kinase 3 (Homo sapiens) (UniProt Q13188); test: Inhibition of human MST2 at 1 uM
[27] = molecular target: Serine/threonine-protein kinase PAK 4 (Homo sapiens) (UniProt O96013); test: Inhibition of human PAK4 at 1 uM
[28] = molecular target: Ribosomal protein S6 kinase alpha-1 (Homo sapiens) (UniProt Q15418); test: Inhibition of human RSK1 at 1 uM
[29] = molecular target: Serine/threonine-protein kinase BRSK2 (Homo sapiens) (UniProt Q8IWQ3); test: Inhibition of human BRSK2 at 1 uM
[30] = molecular target: MAP/microtubule affinity-regulating kinase 3 (Homo sapiens) (UniProt P27448); test: Inhibition of human MARK3 at 1 uM
[31] = molecular target: Casein kinase II (Homo sapiens) (UniProt P67870+P68400+P19784); test: Inhibition of human CK2 at 1 uM; assay type: protein-complex assay
Homo sapiens [32] = species on record: Homo sapiens; test: Inhibition of human CK1 at 1 uM
[33] = molecular target: Maternal embryonic leucine zipper kinase (Homo sapiens) (UniProt Q14680); test: Inhibition of human MELK at 1 uM
[34] = molecular target: MAP kinase-interacting serine/threonine-protein kinase 2 (Homo sapiens) (UniProt Q9HBH9); test: Inhibition of human MNK2 at 1 uM
[35] = molecular target: Dual specificity tyrosine-phosphorylation-regulated kinase 1A (Homo sapiens) (UniProt Q13627); test: Inhibition of human DRYK1A at 1 uM
[36] = molecular target: Tyrosine-protein kinase BTK (Homo sapiens) (UniProt Q06187); test: Inhibition of human BTK at 1 uM
[37] = molecular target: Rho-associated protein kinase 2 (Homo sapiens) (UniProt O75116); test: Inhibition of human ROCK2 at 1 uM
[38] = Apparent permeability of the compound at 50 to 200 uM after 5 hrs by PAMPA; assay type: ADME

Mitogen-activated protein kinase kinase kinase 11 (Homo sapiens), sequence (Q16584 whole entry, looked up): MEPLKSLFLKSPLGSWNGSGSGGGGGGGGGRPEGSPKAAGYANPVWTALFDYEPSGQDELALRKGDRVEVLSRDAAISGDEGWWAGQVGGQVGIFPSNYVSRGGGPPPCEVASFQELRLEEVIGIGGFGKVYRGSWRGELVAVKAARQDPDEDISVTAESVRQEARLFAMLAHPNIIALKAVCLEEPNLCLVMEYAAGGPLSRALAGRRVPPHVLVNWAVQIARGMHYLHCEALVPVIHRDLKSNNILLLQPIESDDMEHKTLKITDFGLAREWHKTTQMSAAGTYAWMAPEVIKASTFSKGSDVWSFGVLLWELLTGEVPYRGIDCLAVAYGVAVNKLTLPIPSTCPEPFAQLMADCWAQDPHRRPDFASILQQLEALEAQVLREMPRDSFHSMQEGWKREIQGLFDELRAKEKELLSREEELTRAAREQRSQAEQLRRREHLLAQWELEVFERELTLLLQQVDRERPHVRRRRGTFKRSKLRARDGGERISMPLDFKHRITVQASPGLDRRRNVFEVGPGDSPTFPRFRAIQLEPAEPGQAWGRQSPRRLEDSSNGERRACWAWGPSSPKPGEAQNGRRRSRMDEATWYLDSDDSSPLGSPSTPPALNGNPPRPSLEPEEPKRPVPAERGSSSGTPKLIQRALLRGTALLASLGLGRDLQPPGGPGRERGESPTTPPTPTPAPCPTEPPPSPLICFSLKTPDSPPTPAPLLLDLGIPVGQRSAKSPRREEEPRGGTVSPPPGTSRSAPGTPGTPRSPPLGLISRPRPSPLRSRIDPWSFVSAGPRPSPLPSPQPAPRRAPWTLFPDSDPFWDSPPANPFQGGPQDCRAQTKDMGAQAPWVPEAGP
Ephrin type-A receptor 2 (Homo sapiens), sequence (P29317 whole entry): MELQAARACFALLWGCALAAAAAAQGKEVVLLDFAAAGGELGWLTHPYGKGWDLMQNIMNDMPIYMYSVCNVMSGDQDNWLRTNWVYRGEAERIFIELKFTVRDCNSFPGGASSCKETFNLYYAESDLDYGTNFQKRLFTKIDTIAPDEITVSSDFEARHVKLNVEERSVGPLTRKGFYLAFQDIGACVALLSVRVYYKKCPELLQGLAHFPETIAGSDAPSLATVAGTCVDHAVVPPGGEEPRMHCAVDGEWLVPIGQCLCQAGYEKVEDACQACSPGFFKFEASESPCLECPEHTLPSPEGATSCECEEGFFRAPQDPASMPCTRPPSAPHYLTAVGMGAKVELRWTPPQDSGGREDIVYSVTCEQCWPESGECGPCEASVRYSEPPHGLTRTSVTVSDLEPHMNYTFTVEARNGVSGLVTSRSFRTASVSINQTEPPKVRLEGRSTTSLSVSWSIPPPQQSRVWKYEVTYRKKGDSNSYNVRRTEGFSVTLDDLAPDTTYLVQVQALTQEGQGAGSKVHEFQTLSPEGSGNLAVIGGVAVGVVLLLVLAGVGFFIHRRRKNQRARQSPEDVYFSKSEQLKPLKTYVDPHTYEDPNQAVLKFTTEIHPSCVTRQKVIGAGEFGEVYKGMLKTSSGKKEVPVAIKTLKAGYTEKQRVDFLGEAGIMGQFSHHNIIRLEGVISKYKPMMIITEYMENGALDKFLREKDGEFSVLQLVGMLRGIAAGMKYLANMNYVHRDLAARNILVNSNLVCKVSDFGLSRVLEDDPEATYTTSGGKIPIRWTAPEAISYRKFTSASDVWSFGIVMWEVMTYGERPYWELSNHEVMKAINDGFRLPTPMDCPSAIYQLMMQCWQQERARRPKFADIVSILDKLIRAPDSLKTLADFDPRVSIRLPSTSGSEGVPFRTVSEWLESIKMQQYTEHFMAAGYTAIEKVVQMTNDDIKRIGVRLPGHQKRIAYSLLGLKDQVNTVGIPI
Receptor tyrosine-protein kinase erbB-4 (Homo sapiens), sequence (Q15303 whole entry): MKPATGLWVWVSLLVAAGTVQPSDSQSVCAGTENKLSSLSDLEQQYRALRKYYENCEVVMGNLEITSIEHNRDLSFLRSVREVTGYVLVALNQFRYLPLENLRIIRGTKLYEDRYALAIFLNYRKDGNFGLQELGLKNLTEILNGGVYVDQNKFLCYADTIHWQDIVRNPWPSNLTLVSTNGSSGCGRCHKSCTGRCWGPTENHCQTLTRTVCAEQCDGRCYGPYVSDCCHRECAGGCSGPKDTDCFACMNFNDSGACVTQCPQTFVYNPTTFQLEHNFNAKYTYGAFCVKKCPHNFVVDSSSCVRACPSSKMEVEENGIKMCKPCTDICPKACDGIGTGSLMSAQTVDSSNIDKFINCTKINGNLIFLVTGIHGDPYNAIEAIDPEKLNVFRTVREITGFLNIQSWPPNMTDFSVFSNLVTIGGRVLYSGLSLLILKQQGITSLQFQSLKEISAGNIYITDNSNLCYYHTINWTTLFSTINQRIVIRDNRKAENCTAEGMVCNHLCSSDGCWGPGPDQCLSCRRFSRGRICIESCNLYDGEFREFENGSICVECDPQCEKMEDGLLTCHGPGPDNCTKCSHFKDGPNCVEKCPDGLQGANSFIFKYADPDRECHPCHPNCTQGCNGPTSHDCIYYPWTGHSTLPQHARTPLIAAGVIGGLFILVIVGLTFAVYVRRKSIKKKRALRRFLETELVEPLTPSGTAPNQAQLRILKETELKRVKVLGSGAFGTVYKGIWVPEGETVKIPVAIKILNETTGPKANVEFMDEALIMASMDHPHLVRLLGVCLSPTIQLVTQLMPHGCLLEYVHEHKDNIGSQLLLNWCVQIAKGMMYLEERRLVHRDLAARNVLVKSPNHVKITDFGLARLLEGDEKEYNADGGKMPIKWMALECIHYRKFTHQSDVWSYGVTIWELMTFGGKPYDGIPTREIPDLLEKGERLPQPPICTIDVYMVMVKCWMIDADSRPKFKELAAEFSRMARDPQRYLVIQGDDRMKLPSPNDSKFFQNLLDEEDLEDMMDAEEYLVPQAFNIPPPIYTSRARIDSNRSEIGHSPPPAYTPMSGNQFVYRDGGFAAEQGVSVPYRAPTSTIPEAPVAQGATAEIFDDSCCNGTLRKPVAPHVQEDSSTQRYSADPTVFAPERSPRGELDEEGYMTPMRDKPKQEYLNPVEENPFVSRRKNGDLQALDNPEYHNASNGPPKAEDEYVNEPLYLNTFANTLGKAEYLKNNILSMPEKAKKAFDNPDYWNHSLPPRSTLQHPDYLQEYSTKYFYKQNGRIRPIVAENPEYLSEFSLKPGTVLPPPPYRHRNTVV
Myosin light chain kinase, smooth muscle (Homo sapiens), sequence (Q15746 whole entry): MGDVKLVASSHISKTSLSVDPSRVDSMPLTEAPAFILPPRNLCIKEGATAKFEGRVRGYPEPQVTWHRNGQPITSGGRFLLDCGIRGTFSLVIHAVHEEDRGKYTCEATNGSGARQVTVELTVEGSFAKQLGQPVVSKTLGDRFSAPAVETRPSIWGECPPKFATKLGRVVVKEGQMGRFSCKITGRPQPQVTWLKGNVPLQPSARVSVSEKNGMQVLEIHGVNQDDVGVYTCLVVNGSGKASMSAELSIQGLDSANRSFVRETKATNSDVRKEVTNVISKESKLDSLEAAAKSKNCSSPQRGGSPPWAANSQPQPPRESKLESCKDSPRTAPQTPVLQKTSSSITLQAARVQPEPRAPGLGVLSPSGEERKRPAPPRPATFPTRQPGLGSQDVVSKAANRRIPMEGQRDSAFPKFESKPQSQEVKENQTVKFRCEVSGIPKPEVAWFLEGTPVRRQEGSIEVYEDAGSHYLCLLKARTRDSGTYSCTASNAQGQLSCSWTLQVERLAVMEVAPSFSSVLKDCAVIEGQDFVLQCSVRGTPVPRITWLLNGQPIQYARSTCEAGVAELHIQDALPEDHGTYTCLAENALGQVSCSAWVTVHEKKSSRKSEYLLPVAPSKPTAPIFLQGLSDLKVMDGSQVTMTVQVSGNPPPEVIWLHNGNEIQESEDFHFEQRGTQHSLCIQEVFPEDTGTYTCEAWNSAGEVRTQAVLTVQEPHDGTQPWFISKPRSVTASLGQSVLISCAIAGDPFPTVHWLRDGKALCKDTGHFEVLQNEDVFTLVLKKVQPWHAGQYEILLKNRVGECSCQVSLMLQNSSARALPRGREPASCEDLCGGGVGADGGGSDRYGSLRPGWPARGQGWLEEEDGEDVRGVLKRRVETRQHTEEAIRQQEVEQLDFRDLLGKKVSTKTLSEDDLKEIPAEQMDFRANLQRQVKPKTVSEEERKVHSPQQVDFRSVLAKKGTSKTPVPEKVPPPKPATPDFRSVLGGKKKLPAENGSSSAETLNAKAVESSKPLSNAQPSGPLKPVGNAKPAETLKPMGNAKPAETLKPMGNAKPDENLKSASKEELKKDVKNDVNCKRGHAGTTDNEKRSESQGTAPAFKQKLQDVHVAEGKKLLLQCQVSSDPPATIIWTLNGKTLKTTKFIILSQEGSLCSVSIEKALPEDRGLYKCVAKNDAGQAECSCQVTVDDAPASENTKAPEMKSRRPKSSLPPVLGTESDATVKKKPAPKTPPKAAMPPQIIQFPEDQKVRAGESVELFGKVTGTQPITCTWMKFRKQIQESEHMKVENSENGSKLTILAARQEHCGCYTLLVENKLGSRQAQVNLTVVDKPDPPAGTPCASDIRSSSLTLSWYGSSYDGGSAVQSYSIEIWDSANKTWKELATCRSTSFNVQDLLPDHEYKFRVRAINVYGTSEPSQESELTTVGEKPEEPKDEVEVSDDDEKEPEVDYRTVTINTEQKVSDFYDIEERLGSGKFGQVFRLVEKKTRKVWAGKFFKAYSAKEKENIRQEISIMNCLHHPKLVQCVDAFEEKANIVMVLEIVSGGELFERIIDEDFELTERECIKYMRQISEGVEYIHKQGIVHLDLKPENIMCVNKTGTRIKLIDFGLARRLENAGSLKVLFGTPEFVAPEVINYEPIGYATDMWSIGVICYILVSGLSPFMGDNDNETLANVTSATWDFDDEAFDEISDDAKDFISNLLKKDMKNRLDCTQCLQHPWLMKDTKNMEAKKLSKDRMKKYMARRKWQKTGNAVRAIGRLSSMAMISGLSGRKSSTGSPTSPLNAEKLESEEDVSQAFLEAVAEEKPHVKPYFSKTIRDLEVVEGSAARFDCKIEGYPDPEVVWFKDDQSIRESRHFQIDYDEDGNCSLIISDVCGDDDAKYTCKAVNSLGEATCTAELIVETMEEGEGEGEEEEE

CN1CCC(Nc2ccc3ncc(-c4cnn(Cc5ccccc5F)c4)n3n2)CC1
logD at 12 h, 100 µM [1]: 3 | IC50 [2]: 331 nM

c1ccc(-n2cc(-c3cnc4ccc(NC5CCNCC5)nn34)cn2)cc1
inhibition [3]: Active | inhibition (Homo sapiens [4]): Active | inhibition [5]: Active | inhibition [6]: Active | inhibition [7]: Active | inhibition [8]: Active | inhibition [9]: Active | inhibition [10]: Active | inhibition [11]: Active | inhibition [12]: Active | inhibition [13]: Active | inhibition [14]: Active | inhibition [15]: Active | inhibition [16]: Active | inhibition [17]: Active | inhibition [18]: Active | inhibition [19]: Active | inhibition [20]: Active | inhibition [21]: Active | inhibition [22]: Active | inhibition [23]: Active | inhibition [24]: Active

CN1CCC(Nc2ccc3ncc(-c4cnn(C5CCCC5)c4)n3n2)CC1
IC50 [2]: 1980 nM

CN1CCC(Nc2ccc3ncc(-c4cnn(-c5ncccc5F)c4)n3n2)CC1
logD at 12 h, 100 µM [1]: 2.9

CN1CCC(Nc2ccc3ncc(-c4cnn(-c5ccc(F)cc5)c4)n3n2)CC1
EC50 (Plasmodium falciparum): 561 nM | logD at 12 h, 100 µM [1]: 2.8 | IC50 [2]: 45 nM

CN1CCC(Nc2ccc3ncc(-c4cnn(-c5ccc(F)cc5F)c4)n3n2)CC1
logD at 12 h, 100 µM [1]: 2.9

CN1CCC(Nc2ccc3ncc(-c4cnn(-c5ccccc5)c4)n3n2)CC1
IC50 [2]: 71 nM

CN1CCC(Nc2ccc3ncc(-c4cnn(-c5ccc(C#N)cc5)c4)n3n2)CC1
inhibition [3]: Active | inhibition (Homo sapiens [4]): Active | inhibition [5]: Active | inhibition [25]: Active | inhibition [26]: Active | inhibition [27]: Active | inhibition [8]: Active | inhibition [28]: Active | inhibition [29]: Active | inhibition [10]: Active | inhibition [30]: Active | inhibition [31]: Active | inhibition [11]: Active | inhibition (Homo sapiens [32]): Active | inhibition [12]: Active | inhibition [33]: Active | inhibition [34]: Active | inhibition [13]: Active | inhibition [35]: Active | inhibition [14]: Active | inhibition [15]: Active | inhibition [17]: Active | inhibition [19]: Active | inhibition [36]: Active | inhibition [20]: Active | inhibition [22]: Active | inhibition [37]: Active | inhibition [23]: Active | inhibition [24]: Active

Cc1cc(F)ccc1-n1cc(-c2cnc3ccc(NC4CCN(C)CC4)nn23)cn1
logD at 12 h, 100 µM [1]: 2.9

CN1CCC(Nc2ccc3ncc(-c4cnn(-c5cccc(F)c5)c4)n3n2)CC1
EC50 (Plasmodium falciparum): 394 nM | Papp at 5 h, up to 200 µM [38]: 11 ×10⁻⁶ cm/s | logD at 12 h, 100 µM [1]: 3.1 | IC50 [2]: 20 nM

CN1CCC(Nc2ccc3ncc(-c4cnn(-c5ccc(F)cn5)c4)n3n2)CC1
logD at 12 h, 100 µM [1]: 2.9
